Measured values published in publication PMC4489158 (Biochemistry, 2009).

Key:
[1] = cited from earlier work
[2] = tested on: γ-secretase (Aβ42, Aβ38, Aβ40 production); conditions: cited from earlier work
[3] = biological target: γ-secretase cleavage of APLP2 (APLP2 ICD production) (Cricetulus griseus, UniProt A0A061HTR1+A0A061IL97+A0A8C2QG42+G3HNF2); assay: ICD in vitro generation; format: biochemical, human; conditions: for effect on ICD production from APLP2: tested between 100 and 500 µM
[4] = biological target: γ-secretase cleavage of APP (APP ICD production) (Cricetulus griseus, UniProt A0A061HTR1+A0A061IL97+A0A8C2QG42+G3HNF2); assay: ICD in vitro generation; format: biochemical, human; conditions: for concentration at which APP ICD production is decreased: microsomes; for effect on ICD production from APP: tested between 100 and 500 µM
[5] = tested on: γ-secretase cleavage of APLP1 (APLP1 ICD production); assay: ICD in vitro generation; format: biochemical, human; conditions: for effect on ICD production from APLP1: tested between 100 and 500 µM
[6] = tested on: γ-secretase processing of APP (APP CTFs); assay: CTF accumulation in intact CHO cells expressing APP-His; format: cell-based, Chinese hamster; conditions: overnight (14 h)
In short: (§1)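 CHO cells stably expressing full-length human His-tagged APP or APLP1 (zeocin selection) were grown to confluence in six-well plates, then treated overnight (~14 h) with test compound or vehicle. Cells were lysed in NP-40 buffer with protease inhibitors. Equal protein (BCA) was immunoblotted with TetraHis antibody and ECL. CTF bands were quantified as fold over vehicle, with at least three measurements, and significance was assessed by two-way ANOVA.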

[7] = tested on: γ-secretase processing of APLP1 (APLP1 CTFs); assay: CTF accumulation in intact CHO cells expressing APLP1-His; format: cell-based, Chinese hamster; conditions: overnight (14 h)
In short: as §1

C[C@@H](C(=O)O)c1ccc(-c2ccccc2)c(F)c1 [R-flurbiprofen, 2-(3-fluoro-4-phenylphenyl)propanoate]
brain penetrance [1]: poor | effect on Aβ38 levels [2]: increase | effect on Aβ42 levels [2]: reducing | effect on ICD production from APLP2 [3]: weak inhibitory effect | concentration at which APP ICD production is decreased [4]: ≥ 400 µM | effect on ICD production from APP [4]: weakly inhibited | effect on ICD production from APLP1 [5]: unaffected

C[C@H](NC(=O)Cc1cc(F)cc(F)c1)C(=O)N[C@H]1N=C(c2ccccc2)c2ccccc2N(C)C1=O [compound E, (2S)-2-{[(3,5-Difluorophenyl)acetyl]amino}-N-[(3S)-1-methyl-2-oxo-5-phenyl-2,3-dihydro-1H-1,4-benzodia-zepin-3-yl]propanamide]
concentration needed for a 2-fold increase in CTF band signal, APP [6]: 0.27 ± 0.01 nM | concentration needed for a 2-fold increase in CTF band signal, APLP1 [7]: 0.24 ± 0.22 nM

C[C@H](NC(=O)Cc1cc(F)cc(F)c1)C(=O)NC(C(=O)OC(C)(C)C)c1ccccc1 (stereo partly drawn) [DAPT, N-[N-(3,5-difluoro-phenacetyl)-l-alanyl]-S-phenylglycine tert-butyl ester]
IC50 ([5]; read-out: IC50 of γ-secretase processing of APLP1 (ICD production)): 95.7 nM

CC(C(=O)O)c1cccc(Oc2cc(Cl)cc(Cl)c2)c1 (centres unmarked) [FT-9, 2-[3-(3,5-dichlorophenoxy)phenyl]propanoic acid]
concentration causing accumulation of APP CTFs [6]: ≥ 5 µM | concentration required to cause a 2-fold increase in APP CTFs [6]: 3.4 ± 0.4 µM | concentration at which APLP2 ICD production is decreased ([3]; microsomes): ≥ 100 µM | inhibition at 500 µM ([3]; read-out: reduction of APLP2 ICDs): 70 to 75% | concentration causing significant accumulation of APLP1 CTFs [7]: ≥ 20 µM | concentration required to cause a 2-fold increase in APLP1 CTFs [7]: 25.7 ± 8.9 µM | concentration at which APP ICD production is decreased [4]: ≥ 100 µM | inhibition at 500 µM ([4]; read-out: reduction of APP ICDs): 70 to 75% | reduction of APLP1 ICDs ([5]; 500 µM, highest concentration tested): ~ 38% | concentration at which APLP1 ICD production is decreased ([5]; microsomes): ≥ 100 µM

propan-2-yl 2-[4-(4-chlorobenzoyl)phenoxy]-2-ethylpropanoate [fenofibrate]
effect on level of production of Aβ38 [2]: reduces | effect on level of production of Aβ42 [2]: increases | effect on levels of Aβ40 [2]: almost unchanged | effect on ICD production from APLP2 [3]: unaffected | effect on ICD production from APP [4]: unaffected | effect on ICD production from APLP1 [5]: unaffected
